Assay [1] addresses T1, Polyunsaturated fatty acid 5-lipoxygenase (Homo sapiens) (UniProt P09917).
T1 sequence (whole entry): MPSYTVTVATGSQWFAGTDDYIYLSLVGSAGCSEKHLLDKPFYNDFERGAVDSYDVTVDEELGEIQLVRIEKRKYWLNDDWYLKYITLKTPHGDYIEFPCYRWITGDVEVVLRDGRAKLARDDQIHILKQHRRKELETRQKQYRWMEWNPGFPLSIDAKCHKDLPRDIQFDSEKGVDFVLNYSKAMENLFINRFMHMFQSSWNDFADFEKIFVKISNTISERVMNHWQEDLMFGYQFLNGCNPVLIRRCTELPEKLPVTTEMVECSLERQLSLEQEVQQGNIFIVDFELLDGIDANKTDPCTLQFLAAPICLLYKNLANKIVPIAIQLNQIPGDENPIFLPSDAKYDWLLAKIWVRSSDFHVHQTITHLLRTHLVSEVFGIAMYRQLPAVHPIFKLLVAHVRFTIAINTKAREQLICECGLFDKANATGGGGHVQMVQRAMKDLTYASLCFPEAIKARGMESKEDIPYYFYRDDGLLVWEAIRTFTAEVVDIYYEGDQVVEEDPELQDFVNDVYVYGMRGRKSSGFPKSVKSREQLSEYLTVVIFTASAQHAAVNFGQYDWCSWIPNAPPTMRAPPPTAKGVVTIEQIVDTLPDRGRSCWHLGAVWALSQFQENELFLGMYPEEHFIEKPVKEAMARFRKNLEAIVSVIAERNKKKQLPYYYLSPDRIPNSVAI
The assay is described as follows: Inhibition of 5-LO in human polymorphonuclear leukocytes assessed as residual activity at 10 uM preincubated for 10 mins followed by addition of arachidonic acid as substrate measured after 10 mins by HPLC method relative to control. Type of assay: cell-based.

Assay [2] concerns the target T2, Polyunsaturated fatty acid 5-lipoxygenase (Homo sapiens, UniProt P09917).
T2 sequence (P09917 whole entry): T1 sequence (whole entry)
The assay is described as follows: Inhibition of 5-LO in human polymorphonuclear leukocytes preincubated for 10 mins followed by addition of arachidonic acid as substrate measured after 10 mins by HPLC method. Type of assay: cell-based.

The target of assay [3] is T1, Polyunsaturated fatty acid 5-lipoxygenase (Homo sapiens). The assay is described as follows: Inhibition of recombinant human 5-LO expressed in Escherichia coli MV1190 cells assessed as residual activity preincubated for 10 mins followed by addition of arachidonic acid as substrate measured after 10 mins by RP-HPLC method relative to control. Summed up:
(§1)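 Recombinant human 5-LO expressed at 27 °C in E. coli MV1190 and partially purified from the 40000g supernatant on ATP-agarose. Enzyme taken up in PBS with 1 mM EDTA plus 1 mM ATP and preincubated with compound on ice 10 min. After 30 s at 37 °C, 2 mM CaCl2 and 20 μM AA added for 10 min. Stopped with methanol, products measured by RP-HPLC. Mean ± SEM, 3–4 experiments.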

Assay [4] addresses T2, Polyunsaturated fatty acid 5-lipoxygenase. As to the kind of experiment: Inhibition of recombinant human 5-LO expressed in Escherichia coli MV1190 cells preincubated for 10 mins followed by addition of arachidonic acid as substrate measured after 10 mins by RP-HPLC method. The procedure, abridged:
as §1

The target of assay [5] is T3, Prostaglandin E synthase (Homo sapiens) (UniProt O14684).
T3 sequence (whole entry): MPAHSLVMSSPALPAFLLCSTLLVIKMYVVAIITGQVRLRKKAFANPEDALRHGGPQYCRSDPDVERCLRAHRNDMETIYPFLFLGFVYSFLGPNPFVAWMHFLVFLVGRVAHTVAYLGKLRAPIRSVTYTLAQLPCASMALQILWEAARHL
As to the kind of experiment: Inhibition of mPGES-1 in microsomes of IL1-beta induced human A549 cells assessed as PGE2 formation by measuring enzyme residual activity at 10 uM preincubated for 15 mins followed by addition of PGH2 as substrate measured after 1 min by RP-HPLC method relative to control. Summed up:
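Microsomes from A549 cells stimulated with IL-1β (1 ng/mL) for 48 h, diluted in 0.1 M potassium phosphate pH 7.4 with 2.5 mM glutathione. Compound or vehicle added for 15 min at 4 °C, then 20 μM PGH2 for 1 min at 4 °C. Stopped with FeCl2/citric acid containing 11β-PGE2. PGE2 measured by solid-phase extraction and RP-HPLC. Residual activity as % of control, mean ± SEM, 3–4 experiments.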

Our source for the Activity and IC50 values is ChEMBL document CHEMBL3813661, “Humudifucol and Bioactive Prenylated Polyphenols from Hops (Humulus lupulus cv. "Cascade")” (J Nat Prod, 2016).

The structures appear in SMILES notation.

`COc1cc2c(c(O)c1C(=O)/C=C/c1ccc(O)cc1)C=CC(C)(C)O2` [XANTHOHUMOL C]: the Activity in assay [1] stood at 56.8%; in assay [3] it was 58%; in assay [5], 35.3%. Also, the 50% inhibitory concentration (IC50) in assay [2] (read-out: IC50) and in assay [4] (read-out: IC50) was > 10 µM each time.

Regarding `CC(C)=CCC1=C2O[C@@H](C(C)(C)O)C[C@@]2(O)C(=O)C(C(=O)CC(C)C)=C1O`, the values for the IC50 entry in assay [2] and in assay [4] (read-out: IC50) were “Not Active” and > 10 µM, respectively. In addition, the Activity worked out at 90.8% in assay [3] and 52.7% in assay [5].

Turning to `CC(C)=CCC1(O)C(=O)C(CC=C(C)C)(CC=C(C)C)C(=O)C(C(=O)C(C)C)=C1O` (stereo not drawn), the figures for the Activity in assay [1] and in assay [5] were 57.5% and 32.8%, respectively. Moreover, the IC50 (usually the concentration that inhibits the measured activity by half) in assay [2] (read-out: IC50) is > 10 µM; in assay [4] (read-out: IC50), 5.9 µM.

Take `CC(C)=CCc1c(O)cc(O)c2c1O[C@H](c1ccc(O)cc1)CC2=O`: the results for the Activity in assay [1], in assay [3] and in assay [5] were 87.5%, 66.7% and 56.5%, respectively. The IC50 in assay [2] (read-out: IC50) and in assay [4] (read-out: IC50) was > 10 µM in each case.

Take `CC(C)=CCC1=C(O)[C@](O)(CC=C(C)C)C(=O)C(C(=O)CC(C)C)=C1O`: the Activity in assay [1] was determined as 63.1%; in assay [5], 49.7%. Further, the IC50 in assay [2] (read-out: IC50) was > 10 µM; in assay [4] (read-out: IC50) it was 9.3 µM.

Consider `COc1cc(O)c(CC=C(C)C)c(O)c1C(=O)/C=C/c1ccc(O)cc1` [XANTHOHUMOL], for which the IC50 stood at 2.9 µM in assay [2] (read-out: IC50) and 2.1 µM in assay [4] (read-out: IC50). The Activity in assay [5] stood at 32.3%.

Consider `CC(C)=CCc1c(O)cc(O)c(-c2c(O)cc(O)c(CC=C(C)C)c2O)c1O`, for which the IC50 entry in assay [2] and in assay [4] was “Not Active” in each case. The Activity in assay [5] was found to be 40.2%.
